≈ marks a conversion by molar mass, not a printed value. Calls of active or inactive are those of the source. No cut-off for these calls is given here.
How the values were obtained:
[1] = target: Serine/threonine-protein kinase mTOR (Homo sapiens) (UniProt P42345); assay: Inhibition of mTOR
[2] = Inhibition of PI3K
[3] = tested on: Plasma; assay: Stability in human plasma after 5 hrs; format: ADME, cell-free
[4] = tested on: Plasma; assay: Stability in rat plasma after 5 hrs; format: ADME, cell-free
[5] = tested on: Plasma; assay: Stability in mouse plasma after 5 hrs; format: ADME, cell-free
[6] = tested on: U-87MG ATCC; assay: Antitumor activity against human U87MG cells xenografted in nude mouse assessed as inhibition of AKT T308 phosphorylation at 10 mg/kg, iv administered as single dose measured after 2 hrs; format: functional, organism-based; set-up: dose 10 mg/kg
Procedure, shortened: (§1)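 Nude mice bearing U87MG tumors got a single iv dose. Tumors were excised 2 h later and analysed by Western blot for phosphoproteins (AKT S473, T308) against vehicle-treated controls.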

[7] = Solubility in water; format: physicochemical
[8] = tested on: A498; assay: Antitumor activity against human A498 cells xenografted in nude mouse assessed as tumor growth inhibition at 25 mg/kg, iv once weekly
[9] = tested on: U-87MG ATCC; assay: Antitumor activity against human U87MG cells xenografted in nude mouse assessed as inhibition of AKT S473 phosphorylation at 10 mg/kg, iv administered as single dose measured after 2 hrs; format: functional, organism-based; set-up: dose 10 mg/kg; procedure, shortened: as §1
[10] = tested on: U-87MG ATCC; assay: Antitumor activity against human U87MG cells xenografted in nude mouse assessed as inhibition of S6K phosphorylation at 10 mg/kg, iv administered as single dose measured after 2 hrs; format: functional, organism-based; set-up: dose 10 mg/kg
[11] = tested on: Plasma; assay: Stability in mouse plasma in presence of esterase inhibitor sodium fluoride; format: ADME, cell-free
Procedure, shortened: (§2)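 Compound was incubated in nude mouse plasma or whole blood at 37 °C for 2 h, with heparin or sodium fluoride/EDTA as anticoagulant. Time-point samples were quenched with acetonitrile, dried, reconstituted and analysed by LC/MS for parent and hydrolysis products.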

[12] = Stability in mouse plasma assessed as compound remaining after 120 mins relative to basal level; format: ADME, cell-free; settings: read-out: Stability
Procedure, shortened: (§3)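 Compound was incubated in heparinized plasma at 37 °C for 2 h. Samples taken at various time points were quenched with acetonitrile, dried under nitrogen and reconstituted in methanol/water 20:80. Intact compound was quantified by LC/MS.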

[13] = tested on: U-87MG ATCC; assay: Antitumor activity against human U87MG cells xenografted in nude mouse assessed as tumor growth inhibition at 3 mg/kg, iv once weekly; format: functional, organism-based; set-up: dose 3 mg/kg
Procedure, shortened: (§4)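 U87MG glioma xenografts in nude mice were staged and randomized (n = 10). Dosing was iv once weekly in D5W (days 0, 6 or days 0, 6, 13), with vehicle controls. Tumor volume was measured twice weekly.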

[14] = species: Homo sapiens; assay: Stability in human plasma assessed as compound remaining after 5 mins relative to basal level
[15] = Stability in nude mouse whole blood assessed as release of (4S,4aR,6aS,7S,9aR,E)-1-(((3-(dimethylamino)propyl)(methyl)amino)methylene)-7,11-dihydroxy-4-(methoxymethyl)-4a-methyl-2,10-dioxo-1,2,4,4a,5,6,6a,7,8,9,9a,10-dodecahydroindeno[4,5-h]isochromen-5-yl hydrogen carbonate; format: ADME, tissue-based; procedure, shortened: as §2
[16] = Stability in rat plasma assessed as compound remaining after 15 mins relative to basal level; format: ADME, cell-free; settings: read-out: Stability; procedure, shortened: as §3
[17] = species: Homo sapiens; assay: Stability in human plasma assessed as compound remaining after 30 mins relative to basal level
[18] = Stability in human liver microsomes assessed as compound remaining after 30 mins; format: ADME, Microsome; settings: read-out: Stability
Procedure, shortened: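 Compound (10 μM) was incubated with human liver microsomes (1 mg/mL) at 37 °C for 30 min, alongside buffer (pH 7.4) and boiled-microsome controls. NADPH dependence was examined. Reactions were quenched with 3 volumes of cold acetonitrile.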

[19] = Stability in rat plasma assessed as compound remaining after 60 mins relative to basal level; format: ADME, cell-free; settings: read-out: Stability; procedure, shortened: as §3
[20] = species: Homo sapiens; assay: Stability in human plasma assessed as compound remaining after 120 mins relative to basal level
[21] = Stability in nude mouse whole blood assessed as 8-((4S,4aR,6aS,7S,9aR,E)-5-(carboxyoxy)-1-(((3-(dimethylamino)propyl)(methyl)amino)methylene)-11-hydroxy-4-(methoxymethyl)-4a-methyl-2,10-dioxo-1,2,4,4a,5,6,6a,7,8,9,9a,10-dodecahydroindeno[4,5-h]isochromen-7-yloxy)-8-oxooctanoic acid formation; format: ADME, tissue-based; procedure, shortened: as §2
[22] = Stability in mouse plasma assessed as compound remaining after 90 mins relative to basal level; format: ADME, cell-free; settings: read-out: Stability; procedure, shortened: as §3
[23] = Stability in rat plasma assessed as compound remaining after 5 mins relative to basal level; format: ADME, cell-free; settings: read-out: Stability; procedure, shortened: as §3
[24] = tested on: HT-29; assay: Antitumor activity against human HT-29 cells xenografted in nude mouse assessed as tumor growth inhibition at 15 mg/kg, iv once weekly; format: functional, organism-based; set-up: dose 15 mg/kg
Procedure, shortened: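 Nude mice bearing HT29 colon xenografts were randomized into groups (n = 10) and dosed iv once weekly. Agents were in 5% dextrose in water, or in 4% ethanol/5% polysorbate 80/5% PEG400 for the rapamycin-type agent. Tumor growth was monitored against vehicle.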

[25] = tested on: U-87MG ATCC; assay: Antitumor activity against human U87MG cells xenografted in nude mouse assessed as inhibition of S6K phosphorylation at 15 mg/kg, iv administered as single dose measured after 2 hrs; format: functional, organism-based; set-up: dose 15 mg/kg
[26] = Stability in mouse plasma assessed as compound remaining after 5 mins relative to basal level; format: ADME, cell-free; settings: read-out: Stability; procedure, shortened: as §3
[27] = Stability in rat plasma assessed as compound remaining after 90 mins relative to basal level; format: ADME, cell-free; settings: read-out: Stability; procedure, shortened: as §3
[28] = tested on: U-87MG ATCC; assay: Antitumor activity against human U87MG cells xenografted in nude mouse assessed as tumor growth inhibition at 5 mg/kg, iv once weekly; format: functional, organism-based; set-up: dose 5 mg/kg; procedure, shortened: as §4
[29] = Stability in mouse plasma assessed as compound remaining after 15 mins relative to basal level; format: ADME, cell-free; settings: read-out: Stability; procedure, shortened: as §3
[30] = species: Homo sapiens; assay: Stability in human plasma assessed as compound remaining after 15 mins relative to basal level
[31] = tested on: U-87MG ATCC; assay: Antitumor activity against human U87MG cells xenografted in nude mouse assessed as tumor growth inhibition administered iv once weekly; format: functional; procedure, shortened: as §4
[32] = Stability in nude mouse whole blood assessed as rapamycin formation; format: ADME, tissue-based; procedure, shortened: as §2
[33] = tested on: U-87MG ATCC; assay: Antitumor activity against human U87MG cells xenografted in nude mouse assessed as inhibition of AKT T308 phosphorylation at 15 mg/kg, iv administered as single dose measured after 2 hrs; format: functional, organism-based; set-up: dose 15 mg/kg; procedure, shortened: as §1
[34] = species: Homo sapiens; assay: Stability in human plasma assessed as compound remaining after 60 mins relative to basal level
[35] = Stability in nude mouse liver microsomes assessed as compound remaining after 30 mins; format: ADME, Microsome; settings: read-out: Stability
Procedure, shortened: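 Female nude mouse liver microsomes were incubated with compound for 30 min at 37 °C, with NADPH dependence examined. Remaining parent and hydrolysis products were measured.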

[36] = Stability in mouse plasma assessed as compound remaining after 60 mins relative to basal level; format: ADME, cell-free; settings: read-out: Stability; procedure, shortened: as §3
[37] = Stability in rat plasma assessed as compound remaining after 120 mins relative to basal level; format: ADME, cell-free; settings: read-out: Stability; procedure, shortened: as §3
[38] = Stability in mouse plasma assessed as compound remaining after 30 mins relative to basal level; format: ADME, cell-free; settings: read-out: Stability; procedure, shortened: as §3
[39] = species: Homo sapiens; assay: Stability in human plasma assessed as compound remaining after 90 mins relative to basal level
[40] = tested on: U-87MG ATCC; assay: Antitumor activity against human U87MG cells xenografted in nude mouse assessed as inhibition of AKT S473 phosphorylation at 15 mg/kg, iv administered as single dose measured after 2 hrs; format: functional, organism-based; set-up: dose 15 mg/kg; procedure, shortened: as §1
[41] = Stability in rat plasma assessed as compound remaining after 30 mins relative to basal level; format: ADME, cell-free; settings: read-out: Stability; procedure, shortened: as §3
[42] = tested on: A498; assay: Antitumor activity against human A498 cells xenografted in nude mouse assessed as tumor growth inhibition at 30 mg/kg, iv once weekly

For `C=CCN(/C=C1\C(=O)O[C@H](COC)[C@@]2(C)C1=C(O)C(=O)C1=C2[C@H](OC(C)=O)C[C@]2(C)[C@@H](OC(=O)CCCCCCC(=O)O[C@H]3CC[C@H](C[C@@H](C)[C@@H]4CC(=O)[C@H](C)/C=C(\C)[C@@H](O)[C@@H](OC)C(=O)[C@H](C)C[C@H](C)/C=C/C=C/C=C(\C)[C@@H](OC)C[C@@H]5CC[C@@H](C)[C@@](O)(O5)C(=O)C(=O)N5CCCC[C@H]5C(=O)O4)CC3)CC[C@@H]12)CC=C`, the inhibition [1] was “inactive”, the inhibition [2] was “inactive” and the Stability [3] was “Stable”. The Stability [4] was “Stable” and the Stability [5] was “Stable”.

In the case of `CO[C@H]1C[C@@H]2CC[C@@H](C)[C@@](O)(O2)C(=O)C(=O)N2CCCC[C@H]2C(=O)O[C@H]([C@H](C)C[C@@H]2CC[C@@H](O)[C@H](OC)C2)CC(=O)[C@H](C)/C=C(\C)[C@@H](O)[C@@H](OC)C(=O)[C@H](C)C[C@H](C)/C=C/C=C/C=C/1C` [SIROLIMUS], the Activity [6] was “inactive”, the solubility ([7]; buffer) was “Insoluble” and the Activity [8] was “Active”. For the same compound, the Activity [9] was “inactive” and the Activity [10] was “Active”.

For `COC[C@H]1OC(=O)/C(=C\N(C)CCCN(C)C)C2=C(O)C(=O)C3=C([C@H](OC(C)=O)C[C@]4(C)[C@@H](OC(=O)CCC(=O)O[C@@H]5CC[C@@H](C[C@@H](C)[C@@H]6CC(=O)[C@H](C)/C=C(\C)[C@@H](O)[C@@H](OC)C(=O)[C@H](C)C[C@H](C)/C=C/C=C/C=C(\C)[C@@H](OC)C[C@@H]7CC[C@@H](C)[C@@](O)(O7)C(=O)C(=O)N7CCCC[C@H]7C(=O)O6)C[C@H]5OC)CC[C@@H]34)[C@]21C`, the inhibition [1] was “inactive”, the Stability [11] was “Stable” and the inhibition [2] was “inactive”. For the same compound, the remaining at 2 h [12] was 15% and the Activity [13] was “Active”.

For `COC[C@H]1OC(=O)/C(=C\N(C)CCCN(C)C)C2=C(O)C(=O)C3=C([C@H](OC(C)=O)C[C@]4(C)[C@@H](OC(=O)CCCCCCC(=O)O[C@H]5CC[C@H](C[C@@H](C)[C@@H]6CC(=O)[C@H](C)/C=C(\C)[C@@H](O)[C@@H](OC)C(=O)[C@H](C)C[C@H](C)/C=C/C=C/C=C(\C)[C@@H](OC)C[C@@H]7CC[C@@H](C)[C@@](O)(O7)C(=O)C(=O)N7CCCC[C@H]7C(=O)O6)CC5)CC[C@@H]34)[C@]21C`, the inhibition [1] was “inactive” and the inhibition [2] was “inactive”.

For `COC[C@H]1OC(=O)/C(=C\N(C)CCCN(C)C)C2=C(O)C(=O)C3=C([C@H](OC(C)=O)C[C@]4(C)[C@@H](OC(=O)CCCCCCC(=O)O[C@@H]5CC[C@@H](C[C@@H](C)[C@@H]6CC(=O)[C@H](C)/C=C(\C)[C@@H](O)[C@@H](OC)C(=O)[C@H](C)C[C@H](C)/C=C/C=C/C=C(\C)[C@@H](OC)C[C@@H]7CC[C@@H](C)[C@@](O)(O7)C(=O)C(=O)N7CCCC[C@H]7C(=O)O6)C[C@H]5OC)CC[C@@H]34)[C@]21C`, the remaining at 5 min [14] was 86%, the Stability [15] was “Stable” and the remaining at 0.25 h [16] was 80%. For the same compound, the remaining at 0.5 h [17] was 91%, the remaining at 0.5 h [18] was at least 50% and the inhibition [1] was “inactive”. For the same compound, the remaining at 1 h [19] was 64%, the remaining at 2 h [20] was 83% and the Stability [11] was “Stable”. For the same compound, the Stability [21] was “Unstable”, the inhibition [2] was “inactive” and the solubility ([7]; buffer) was “Soluble”. It also gave a solubility ([7]; water, read-out: solubility) of 460 µg/mL (≈ 288 µM), a remaining at 1.5 h [22] of 10% and a remaining at 5 min [23] of 91%. The Activity [24] was “Active”, the Activity [25] was “Active” and the remaining at 5 min [26] was 53%. The remaining at 1.5 h [27] was 53%, the Activity [28] was “Active” and the remaining at 0.25 h [29] was 39%. For the same compound, the remaining at 0.25 h [30] was 93%, the Activity [31] was “Dose-dependent effect” and the Stability [32] was “Unstable”. The remaining at 2 h [12] was 8%, the Activity [33] was “Active” and the remaining at 1 h [34] was 83%. The remaining at 0.5 h [35] was at least 50%, the remaining at 1 h [36] was 13% and the remaining at 2 h [37] was 46%. The remaining at 0.5 h [38] was 18%, the remaining at 1.5 h [39] was 82% and the Activity [13] was “Active”. For the same compound, the Activity [40] was “Active”, the remaining at 0.5 h [41] was 71% and the Activity [42] was “Active”.
